Test results reported in the RNAGym collection of RNA variant scans (doi:10.1126/science.aae0568).
Fewer inactive variants are shown than the library holds.

B1: tRNA (parent)
chain: GUUCCGUUGGCGUAAUGGUAACGCGUCUCCCUCCUAAGGAGAAGACUGCGGGUUCGAGUCCCGUACGGAACG

Variants of: B1
Assay: yeast fitness relative to wild type (ratio to wild type); higher = fitter; tRNA-Arg(CCU), competitive growth, 37 C, YPD
Summary of the method: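 Variants of the tRNA-Arg(CCU) gene, chemically synthesised with a 3% per-site mutation rate at 69 sites, were placed at the native genomic locus in Saccharomyces cerevisiae. The pooled strains were competed in YPD at 37°C for 24 hours in six parallel replicates. Gene amplicons from the start population and from each end population were read by 100-nucleotide paired-end sequencing. Darwinian fitness relative to wild type came from changes in genotype frequencies; genotypes needed ≥ 100 starting reads, and estimates < 0.5 were set to 0.5.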

Variant	yeast fitness
G6A A21U A45U G48C A57C G67U	≤ 0.5
G6A A21U C33U	0.525
G6A A21U C33U A57U U59C	≤ 0.5
G6A A36G	0.89
G6A A36G A45C	0.751
G6A A36G C60G C66U	≤ 0.5
G6A A36G G48A	0.59
G6A A36U	0.604
G6A A36U A40G G44U U54C	≤ 0.5
G6A A36U C61G	0.646
G6A A36U C66U G67A	≤ 0.5
G6A A36U G56A C66U	≤ 0.5
G6A A37C A42C A69C	≤ 0.5
G6A A37C A65C A70C	≤ 0.5
G6A A37G G51C C61U	0.528
G6A A37G G68A A69G	0.545
G6A A37G U53G	≤ 0.5
G6A A37U	0.64
G6A A37U C55G C66U	≤ 0.5
G6A A37U C62G	≤ 0.5
G6A A37U G56A A65C	0.56

Variant	yeast fitness
G6A A40C	0.967
G6A A40G A42G	0.554
G6A A40G A45U G56A	≤ 0.5
G6A A40G G41A A42G	≤ 0.5
G6A A40G G44A	0.614
G6A A40U A43C	0.766
G6A A40U A69C	0.581
G6A A40U G56C	≤ 0.5
G6A A42C C62A	0.97
G6A A42C G48A C62U	0.698
G6A A42G G50C	0.62
G6A A42G U64C	0.629
G6A A42U G58A	0.634
G6A A43C	0.779
G6A A43G A69U	0.716
G6A A43G U59C	0.595
G6A A43U	0.747
G6A A43U C46A	0.649
G6A A43U U53C A57C A65U	≤ 0.5
G6A A45C A70U	≤ 0.5
G6A A45C C46G	0.617

Variant	yeast fitness
G6A A45C C46G C66U	≤ 0.5
G6A A45G A65U	0.771
G6A A45G A69C	0.748
G6A A45G A70C	0.856
G6A A45U	0.942
G6A A45U A57C	≤ 0.5
G6A A45U A69U	0.826
G6A A45U C49U	0.564
G6A A45U G51A	≤ 0.5
G6A A57C G58A	≤ 0.5
G6A A57C G63A A65C A70C	≤ 0.5
G6A A57U A65C A70C	0.534
G6A A65C A70U	0.712
G6A A65G	0.88
G6A A65U	0.925
G6A A70C	0.863
G6A A70G	0.928
G6A A70U	0.958
G6A C11A	0.639
G6A C11A A14C U19C G23A U32A A42C	0.532
G6A C11A A14C U19C U32A U35C A42C	≤ 0.5

Variant	yeast fitness
G6A C11A A15G C49G G51C G68A	≤ 0.5
G6A C11A A36C C61G C62A A69C	≤ 0.5
G6A C11A A40G G56C C61G A70U	≤ 0.5
G6A C11A A45U U59G	≤ 0.5
G6A C11A C24G A42U	≤ 0.5
G6A C11A C27G U35A A43U U54C A65G	≤ 0.5
G6A C11A C46A A57G	≤ 0.5
G6A C11A C66A	≤ 0.5
G6A C11A G17A U35G U59C	≤ 0.5
G6A C11A G52U	≤ 0.5
G6A C11A U54G	0.563
G6A C11G A21G C24A G52A C60A A69G	≤ 0.5
G6A C11G C22G U54A	≤ 0.5
G6A C11G C24U	≤ 0.5
G6A C11G C33G A70U	≤ 0.5
G6A C11G C34G A42G C62U	0.609
G6A C11G U35A A37U	≤ 0.5
G6A C11G U35A A37U A70C	≤ 0.5
G6A C11G U35A A37U U53A A65G	≤ 0.5
G6A C11U	0.801
G6A C11U A40G	≤ 0.5
